The source of these data is ChEMBL document CHEMBL2440008, “Identification of 2-aminooxazole amides as acyl-CoA: diacylglycerol acyltransferase 1 (DGAT1) inhibitors through scaffold hopping strategy” (Bioorg Med Chem Lett, 2013).

Series [1] concerns the target T1, Diacylglycerol O-acyltransferase 1 (Mus musculus, UniProt Q9Z2A7).
T1 sequence (Q9Z2A7 whole entry): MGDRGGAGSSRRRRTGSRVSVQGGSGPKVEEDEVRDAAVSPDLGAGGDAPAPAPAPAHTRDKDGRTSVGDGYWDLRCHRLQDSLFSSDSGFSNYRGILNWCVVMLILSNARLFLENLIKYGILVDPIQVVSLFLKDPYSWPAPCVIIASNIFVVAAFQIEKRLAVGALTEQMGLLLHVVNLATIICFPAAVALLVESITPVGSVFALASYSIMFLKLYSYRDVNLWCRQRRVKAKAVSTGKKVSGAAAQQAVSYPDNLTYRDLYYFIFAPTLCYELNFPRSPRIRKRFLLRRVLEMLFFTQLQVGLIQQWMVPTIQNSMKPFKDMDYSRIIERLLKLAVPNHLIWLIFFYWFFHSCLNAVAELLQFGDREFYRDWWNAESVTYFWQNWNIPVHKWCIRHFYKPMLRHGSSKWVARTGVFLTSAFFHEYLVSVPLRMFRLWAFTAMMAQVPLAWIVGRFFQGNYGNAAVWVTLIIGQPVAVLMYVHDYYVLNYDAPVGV
Nature of the series: Inhibition of mouse DGAT-1.

Series [2] has as its target T2, Cytochrome P450 2D6 (Homo sapiens, UniProt P10635). Nature of the series: Inhibition of CYP2D6 (unknown origin) preincubated prior to substrate addition. Type of series: ADME.
Target sequence in this assay (P10635 whole entry): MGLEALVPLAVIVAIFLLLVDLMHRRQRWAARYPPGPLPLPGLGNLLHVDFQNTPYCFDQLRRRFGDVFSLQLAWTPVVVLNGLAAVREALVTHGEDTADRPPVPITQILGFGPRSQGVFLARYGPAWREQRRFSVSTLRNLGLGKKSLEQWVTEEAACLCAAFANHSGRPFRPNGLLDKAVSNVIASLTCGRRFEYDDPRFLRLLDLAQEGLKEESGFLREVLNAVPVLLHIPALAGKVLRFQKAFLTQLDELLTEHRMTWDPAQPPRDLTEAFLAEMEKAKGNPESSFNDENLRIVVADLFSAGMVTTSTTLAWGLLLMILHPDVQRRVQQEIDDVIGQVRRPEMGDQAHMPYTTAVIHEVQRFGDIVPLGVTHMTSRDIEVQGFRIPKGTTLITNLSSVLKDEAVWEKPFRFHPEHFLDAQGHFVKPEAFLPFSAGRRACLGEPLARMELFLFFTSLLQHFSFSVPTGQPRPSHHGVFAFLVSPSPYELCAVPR
The target in series [3] is T2, Cytochrome P450 2D6. Nature of the series: Inhibition of CYP2D6 (unknown origin) coincubated with substrate.
Target sequence in this assay (P10635 whole entry, looked up): as the sequence (P10635 whole entry) above
Series [4] can be described thus: Solubility of the compound. Type of series: physicochemical.
Series [5] has as its target T3, Cytochrome P450 2C9 (Homo sapiens, UniProt P11712). Nature of the series: Inhibition of CYP2C9 (unknown origin) coincubated with substrate. Format: ADME.
The nature of series [6]: AUC in po dosed rat. To be noted: plasma. Format: ADME, organism-based.
For series [7], the target named is T3, Cytochrome P450 2C9. Nature of the series: Inhibition of CYP2C9 (unknown origin) preincubated prior to substrate addition. Type of series: ADME.
In series [8] the target is T4, Cytochrome P450 3A4 (Homo sapiens, UniProt P08684). As to the kind of experiment: Inhibition of CYP3A4 (unknown origin) preincubated prior to substrate addition. Format: ADME.
Series [9] concerns the target T4, Cytochrome P450 3A4. Nature of the series: Inhibition of CYP3A4 (unknown origin) coincubated with substrate. Type of series: ADME.
Series [10] has as its system Mus musculus. Nature of the series: Antidyslipidemic activity in C57BL/6J mouse postprandial triglyceridemia model assessed as reduction in plasma triglyceride level at 3 mg/kg, po treated 15 mins prior to corn oil-challenge measured after 2 hrs by colorimetric method relative to control. More on the design: scale not given: the % may be the effect or the level left. Type of series: functional. In short, it runs like this: (§1)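 Male C57BL/6J mice fasted overnight; oral dose in 20% hydroxypropyl-b-cyclodextrin vehicle (vehicle alone for controls) 15 min before 0.25 mL corn oil challenge at time 0. Terminal blood taken by heart puncture under anesthesia at 2 h; plasma triglycerides measured colorimetrically by enzymatic TG reagent with absorbance read on a microplate reader, compared with vehicle-treated controls.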

Series [11] is described as follows: Plasma protein binding (unknown origin). To be noted: read-out: PPB (converted). Format: ADME, cell-free.
Series [12] is described as follows: Clearance in human hepatocytes measured per 10^6 cells. Format: ADME, cell-based, Hepatocyte. To be noted: read-out: CLH.
The test system of series [13] is Mus musculus. As to the kind of experiment: Antidyslipidemic activity in C57BL/6J mouse postprandial triglyceridemia model assessed as reduction in plasma triglyceride level at 10 mg/kg, po treated 15 mins prior to corn oil-challenge measured after 2 hrs by colorimetric method relative to control. Type of series: functional. More on the design: scale not given: the % may be the effect or the level left. In short, it runs like this: as §1

The target of another series is hERG (Homo sapiens, UniProt Q12809). Nature of the series: Inhibition of human ERG at 10 uM relative to control.

In brackets after ≈: the same amount, converted by molar mass.

T4 sequence (P08684 whole entry): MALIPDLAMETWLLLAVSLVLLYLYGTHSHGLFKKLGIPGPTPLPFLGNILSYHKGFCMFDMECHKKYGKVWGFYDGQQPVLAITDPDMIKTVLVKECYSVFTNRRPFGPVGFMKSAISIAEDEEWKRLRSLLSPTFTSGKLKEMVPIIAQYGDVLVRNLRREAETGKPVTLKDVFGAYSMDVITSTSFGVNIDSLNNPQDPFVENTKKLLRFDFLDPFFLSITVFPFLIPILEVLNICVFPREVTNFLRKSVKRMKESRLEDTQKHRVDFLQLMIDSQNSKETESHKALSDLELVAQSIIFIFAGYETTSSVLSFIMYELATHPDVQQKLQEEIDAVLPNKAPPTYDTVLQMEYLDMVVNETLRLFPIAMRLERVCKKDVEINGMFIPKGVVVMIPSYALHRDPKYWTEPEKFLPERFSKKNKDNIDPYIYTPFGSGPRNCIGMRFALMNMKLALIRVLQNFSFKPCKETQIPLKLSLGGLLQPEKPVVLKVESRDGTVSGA
T3 sequence (P11712 whole entry): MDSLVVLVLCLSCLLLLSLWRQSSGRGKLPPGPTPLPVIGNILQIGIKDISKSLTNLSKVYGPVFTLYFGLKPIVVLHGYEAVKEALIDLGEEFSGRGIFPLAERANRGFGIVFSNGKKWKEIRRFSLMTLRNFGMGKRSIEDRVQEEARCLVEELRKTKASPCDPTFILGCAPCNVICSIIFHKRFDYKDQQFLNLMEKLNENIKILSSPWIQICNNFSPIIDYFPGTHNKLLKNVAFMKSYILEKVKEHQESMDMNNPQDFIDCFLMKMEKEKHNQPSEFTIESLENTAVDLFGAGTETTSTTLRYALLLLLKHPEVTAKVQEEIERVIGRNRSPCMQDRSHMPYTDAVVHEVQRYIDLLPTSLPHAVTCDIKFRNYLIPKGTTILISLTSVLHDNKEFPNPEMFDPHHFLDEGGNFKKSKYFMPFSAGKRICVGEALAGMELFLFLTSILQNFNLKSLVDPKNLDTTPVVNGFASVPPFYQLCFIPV
hERG, sequence (Q12809 whole entry): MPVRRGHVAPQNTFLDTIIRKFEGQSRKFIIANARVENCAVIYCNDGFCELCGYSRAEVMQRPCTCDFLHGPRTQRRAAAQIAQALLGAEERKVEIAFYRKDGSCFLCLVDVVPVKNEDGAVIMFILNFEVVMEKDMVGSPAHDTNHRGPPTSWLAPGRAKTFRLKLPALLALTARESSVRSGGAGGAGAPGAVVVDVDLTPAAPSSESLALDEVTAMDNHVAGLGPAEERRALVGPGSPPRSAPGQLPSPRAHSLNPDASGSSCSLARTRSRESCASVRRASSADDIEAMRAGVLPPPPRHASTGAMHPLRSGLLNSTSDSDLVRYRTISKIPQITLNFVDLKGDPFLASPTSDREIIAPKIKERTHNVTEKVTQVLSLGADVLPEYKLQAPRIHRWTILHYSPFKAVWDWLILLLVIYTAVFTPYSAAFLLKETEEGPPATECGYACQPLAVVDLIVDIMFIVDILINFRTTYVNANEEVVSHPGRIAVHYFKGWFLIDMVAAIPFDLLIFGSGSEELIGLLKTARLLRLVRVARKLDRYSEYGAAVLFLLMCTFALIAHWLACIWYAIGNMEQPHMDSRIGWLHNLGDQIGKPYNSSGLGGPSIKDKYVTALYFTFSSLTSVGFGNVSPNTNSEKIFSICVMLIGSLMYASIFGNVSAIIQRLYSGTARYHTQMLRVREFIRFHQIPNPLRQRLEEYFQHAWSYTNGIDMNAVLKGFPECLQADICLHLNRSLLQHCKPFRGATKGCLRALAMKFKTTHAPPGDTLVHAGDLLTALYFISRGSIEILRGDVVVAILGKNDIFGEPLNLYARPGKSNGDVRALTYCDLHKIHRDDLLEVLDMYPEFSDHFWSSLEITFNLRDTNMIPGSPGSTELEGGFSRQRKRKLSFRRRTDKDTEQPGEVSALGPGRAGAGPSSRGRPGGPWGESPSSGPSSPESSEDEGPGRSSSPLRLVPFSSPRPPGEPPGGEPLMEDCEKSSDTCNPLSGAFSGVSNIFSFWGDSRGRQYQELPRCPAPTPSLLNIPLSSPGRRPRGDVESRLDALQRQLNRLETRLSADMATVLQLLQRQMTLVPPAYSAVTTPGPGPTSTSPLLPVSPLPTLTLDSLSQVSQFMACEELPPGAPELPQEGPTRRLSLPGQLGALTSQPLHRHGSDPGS

With `O=C(Nc1ccc(N2CCCN(C(=O)Nc3ccccc3Cl)CC2)nc1)c1oc(N2CCCCC2)nc1C(F)(F)F`, the IC50 in series [1] was determined as 0.134 µM.

For `O=C(Nc1ccc(N2CCN(C(=O)Nc3ccccc3Cl)CC2)nc1)c1oc(N2CCCCC2)nc1C(F)(F)F`, the IC50 was above 20 µM against Cytochrome P450 2D6 [2]; above 20 µM on Cytochrome P450 2D6 [3]; 6.4 µM on Cytochrome P450 2C9 [5]; 9.7 µM against Cytochrome P450 2C9 [7]; 0.026 µM in series [1]; 5 µM against Cytochrome P450 3A4 [8]. The IC50 at Cytochrome P450 3A4 [9] was above 20 µM. Further, the concentration in solution in [4] (solubility) was 10 µM (≈ 5.78 µg/mL). The AUC in [6] was determined as 25 µM·h. Besides, the Activity is reported as -28% with Mus musculus [10] and -63% in the series on Mus musculus [13]. For the same molecule, in [11], the fraction unbound was 0.001. In addition, the hepatocyte CLint in [12] stood at 16.9 µL/min/1e6 cells.

With `O=C(Nc1ccc(N2CCN(C(=O)Oc3ccccc3Cl)CC2)nc1)c1oc(N2CCCCC2)nc1C(F)(F)F`, the IC50 in [1] amounted to 1.39 µM.

Take `O=C(Nc1ccc(N2CCN(C(=O)OC3CCCC3)CC2)nc1)c1oc(N2CCCCC2)nc1C(F)(F)F`: the Activity with Mus musculus [13] was -27%.

With `COCCN(C)c1ccc(NC(=O)c2oc(-c3ccccc3)nc2C(F)(F)F)cn1`, in series [6], the AUC stood at 12.7 µM·h. The IC50 in series [1] turned out to be 2.85 µM.

For the molecule `O=C(Nc1ccc(N2CCN(c3ncccc3Cl)CC2)nc1)c1oc(N2CCCCC2)nc1C(F)(F)F`, the IC50 in [1] was determined as 2.27 µM.

Take `CC(C)OC(=O)N1CCN(c2ccc(NC(=O)c3oc(N4CCCCC4)nc3C(F)(F)F)cn2)CC1`: the IC50 is above 20 µM against Cytochrome P450 2D6 [2]; above 20 µM on Cytochrome P450 2D6 [3]; above 20 µM at Cytochrome P450 2C9 [5]; above 20 µM on Cytochrome P450 2C9 [7]; 1.2 µM in series [1]; above 20 µM at Cytochrome P450 3A4 [8]. For the same molecule, the IC50 at Cytochrome P450 3A4 [9] was above 20 µM. In [4], the solubility is 100 µM (≈ 51.1 µg/mL). This molecule also displayed an area under the curve (AUC) in series [6] of 69 µM·h. At hERG, this molecule showed an inhibition at 10 µM of 40%. Besides, the fraction unbound in series [11] is 0.004. Moreover, the hepatocyte CLint in [12] amounted to 24.2 µL/min/1e6 cells. The Activity in the series with Mus musculus [13] was -12%.

As a reminder, the IC50 is the midpoint of a concentration-inhibition curve. Broadly, the solubility is the concentration that dissolves in the medium under given conditions. As usually defined, the AUC is the area under the concentration-time curve, a measure of exposure. Broadly, the inhibition is the drop in the measured response relative to a control, in per cent.
